ChEMBL document CHEMBL1671641, “1,5-benzodiazepines, a novel class of hepatitis C virus polymerase nonnucleoside inhibitors” (Antimicrob Agents Chemother, 2008)

Experiments:
[1] = molecular target: Human immunodeficiency virus type 1 reverse transcriptase (Human immunodeficiency virus 1, UniProt Q72547); experiment: Inhibition of Human immunodeficiency virus 1 reverse transcriptase expressed in Escherichia coli by scintillation proximity assay
Method in brief: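 N-terminal His6 HIV-1 RT was expressed in E. coli BL21(DE3), induced overnight at 37°C with 0.4 mM IPTG. The homodimer was purified by Ni-NTA and heparin chromatography. Activity was measured by scintillation proximity assay at 2.5 nM enzyme, with efavirenz as reference inhibitor.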

[2] = molecular target: T1, DNA polymerase alpha catalytic subunit (Homo sapiens, UniProt P09884); experiment: Inhibition of human DNA polymerase alpha
T1 sequence (P09884 whole entry): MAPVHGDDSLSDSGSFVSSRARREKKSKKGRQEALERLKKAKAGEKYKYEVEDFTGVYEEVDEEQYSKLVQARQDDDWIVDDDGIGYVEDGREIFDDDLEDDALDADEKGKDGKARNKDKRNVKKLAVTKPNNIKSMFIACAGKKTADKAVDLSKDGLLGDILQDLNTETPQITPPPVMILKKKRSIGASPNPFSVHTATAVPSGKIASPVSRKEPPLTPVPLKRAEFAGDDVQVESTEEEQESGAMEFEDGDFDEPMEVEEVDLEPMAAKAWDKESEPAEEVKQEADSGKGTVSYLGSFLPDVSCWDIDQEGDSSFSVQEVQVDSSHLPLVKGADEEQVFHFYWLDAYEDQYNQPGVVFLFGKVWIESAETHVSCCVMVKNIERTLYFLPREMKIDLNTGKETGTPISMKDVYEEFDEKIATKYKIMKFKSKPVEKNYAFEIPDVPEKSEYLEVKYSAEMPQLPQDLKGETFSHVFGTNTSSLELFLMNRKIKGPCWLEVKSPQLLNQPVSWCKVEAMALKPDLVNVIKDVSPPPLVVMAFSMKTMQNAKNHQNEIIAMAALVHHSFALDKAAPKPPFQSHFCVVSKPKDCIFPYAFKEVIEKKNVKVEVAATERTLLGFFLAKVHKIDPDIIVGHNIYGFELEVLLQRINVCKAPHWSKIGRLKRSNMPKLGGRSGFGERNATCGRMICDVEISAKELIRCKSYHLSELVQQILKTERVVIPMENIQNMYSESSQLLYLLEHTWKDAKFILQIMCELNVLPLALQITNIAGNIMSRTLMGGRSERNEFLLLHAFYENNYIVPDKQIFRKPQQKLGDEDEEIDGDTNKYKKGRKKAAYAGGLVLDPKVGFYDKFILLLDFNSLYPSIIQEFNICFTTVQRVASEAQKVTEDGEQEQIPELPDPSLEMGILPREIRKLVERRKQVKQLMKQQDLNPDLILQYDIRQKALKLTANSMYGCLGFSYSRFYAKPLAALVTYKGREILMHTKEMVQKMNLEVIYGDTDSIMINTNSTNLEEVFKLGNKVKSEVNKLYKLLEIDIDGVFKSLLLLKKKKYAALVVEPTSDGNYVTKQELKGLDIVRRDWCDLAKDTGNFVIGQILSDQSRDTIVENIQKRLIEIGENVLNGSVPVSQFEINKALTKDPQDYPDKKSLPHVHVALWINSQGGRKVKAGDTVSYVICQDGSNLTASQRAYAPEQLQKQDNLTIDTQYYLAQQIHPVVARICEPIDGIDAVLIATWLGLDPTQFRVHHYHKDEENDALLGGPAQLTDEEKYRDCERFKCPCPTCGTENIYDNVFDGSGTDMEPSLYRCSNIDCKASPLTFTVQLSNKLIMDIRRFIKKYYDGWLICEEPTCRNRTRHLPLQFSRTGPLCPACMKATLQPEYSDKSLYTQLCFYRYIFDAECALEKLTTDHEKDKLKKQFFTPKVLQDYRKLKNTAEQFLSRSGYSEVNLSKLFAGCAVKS
Method in brief: (§1)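 Each enzyme–compound pair was tested in duplicate over 0.8 to 100 μM, with 100 μM as the highest dose. Each run included a no-inhibitor control, a solvent dilution (0.016 to 2% DMSO) and the relevant reference inhibitor. Percent inhibition at 100 μM was recorded for polymerase γ.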

[3] = Inhibition of Dengue virus RNA-dependent RNA polymerase; method in brief: as §1
DNA polymerase beta = DNA polymerase beta (Homo sapiens, UniProt P06746); experiment: Inhibition of human DNA polymerase beta; method in brief: as §1
[4] = molecular target: T2, DNA polymerase subunit gamma-1 (Homo sapiens, UniProt P54098); experiment: Inhibition of human DNA polymerase gamma; method in brief: as §1
T2 sequence (P54098 whole entry): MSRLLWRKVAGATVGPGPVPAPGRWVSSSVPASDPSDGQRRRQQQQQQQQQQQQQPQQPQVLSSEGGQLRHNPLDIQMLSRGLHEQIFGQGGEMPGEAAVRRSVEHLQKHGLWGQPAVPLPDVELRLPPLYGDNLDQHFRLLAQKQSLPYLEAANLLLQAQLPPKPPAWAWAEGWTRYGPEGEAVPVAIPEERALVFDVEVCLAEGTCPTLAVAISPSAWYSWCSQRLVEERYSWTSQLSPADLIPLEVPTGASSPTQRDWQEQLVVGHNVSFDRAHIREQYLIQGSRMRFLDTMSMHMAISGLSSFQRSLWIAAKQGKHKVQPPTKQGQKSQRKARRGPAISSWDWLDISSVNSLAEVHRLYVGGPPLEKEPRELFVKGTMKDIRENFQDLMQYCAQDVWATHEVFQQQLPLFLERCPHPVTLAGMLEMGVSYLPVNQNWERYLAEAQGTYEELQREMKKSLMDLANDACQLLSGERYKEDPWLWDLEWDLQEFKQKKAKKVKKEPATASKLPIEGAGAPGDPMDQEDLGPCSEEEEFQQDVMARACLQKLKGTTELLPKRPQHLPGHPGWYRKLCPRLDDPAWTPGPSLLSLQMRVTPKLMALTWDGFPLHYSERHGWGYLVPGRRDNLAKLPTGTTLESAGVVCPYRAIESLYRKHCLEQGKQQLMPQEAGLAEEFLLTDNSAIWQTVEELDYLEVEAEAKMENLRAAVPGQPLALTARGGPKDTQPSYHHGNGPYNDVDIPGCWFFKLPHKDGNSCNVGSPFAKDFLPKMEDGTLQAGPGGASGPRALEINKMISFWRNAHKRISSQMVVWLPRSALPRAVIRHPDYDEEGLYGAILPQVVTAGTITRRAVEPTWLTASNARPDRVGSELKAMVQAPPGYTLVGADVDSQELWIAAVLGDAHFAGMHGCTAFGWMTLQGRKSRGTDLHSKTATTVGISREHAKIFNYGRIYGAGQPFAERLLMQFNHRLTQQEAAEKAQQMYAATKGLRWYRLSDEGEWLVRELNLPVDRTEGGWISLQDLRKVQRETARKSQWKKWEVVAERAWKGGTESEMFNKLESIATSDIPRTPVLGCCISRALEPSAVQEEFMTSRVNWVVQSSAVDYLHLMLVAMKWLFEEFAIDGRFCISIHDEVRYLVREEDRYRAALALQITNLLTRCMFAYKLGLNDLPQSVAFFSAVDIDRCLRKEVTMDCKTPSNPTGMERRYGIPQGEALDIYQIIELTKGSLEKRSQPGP

[5] = Cytotoxicity against LTR-Luc transfected human MT4 cells […] after 3 days by ATPLite assay; type: cell-based
[6] = Cytotoxicity against CMV-Luc transfected human HuH7 cells after 5 days; type: cell-based, Huh-7; conditions: CMV-Luc transfected HuH7 cells
[7] = molecular target: T3, DNA polymerase subunit gamma-1 (Homo sapiens) (UniProt P54098); experiment: Inhibition of human DNA polymerase gamma at 100 uM; method in brief: as §1
T3 sequence (whole entry): T2 sequence (P54098 whole entry)

Hepatitis C virus = experiment: Antiviral activity against Hepatitis C virus 1b infected in human HuH7 cells assessed as inhibition of viral replication after 3 days by luciferase reporter assay; type: functional, organism-based, Hepacivirus hominis, genotype 1b, Huh-7; conditions: Hepatitis C virus, genotype 1b, Huh-7, 72 h
Method in brief: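 HCV 1b subgenomic luciferase reporter replicon (clone ET) cells, 2,500 per well, were exposed to a nine-point 1/4 dilution series for 3 days. Replication was read as luciferase activity. Values are means ± SD from 2 to 23 independent experiments run in quadruplicate.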

CC(=O)N1c2ccccc2NC2=C(C(=O)CC(C)(C)C2)C1c1ccc(Cl)cc1Cl (centres undefined)
IC50 [1]: > 32 µM
IC50 [2]: > 100 µM
IC50 [3]: > 100 µM
IC50 (DNA polymerase beta): > 100 µM
IC50 [4]: > 100 µM
CC50 at 72 h [5]: 32 µM
CC50 at 120 h [6]: 32 µM
inhibition [7]: 30%
EC50 (Hepatitis C virus): > 32 µM
